Data on three molecules can be found in ChEMBL document CHEMBL1156074, “Diazo transfer-click reaction route to new, lipophilic teicoplanin and ristocetin aglycon derivatives with high antibacterial and anti-influenza virus activity: an aggregation and receptor binding study” (J Med Chem, 2009).

The structures appear in SMILES notation. In brackets after ≈: the same amount, converted by molar mass. Activity calls are given as the source filed them. Where only a bound is given, the exact number is not on record here.

For test [1], the system named is Influenza A virus. Nature of the test: Antiviral activity against Influenza A virus (A/Puerto Rico/8/34(H1N1)) assessed as inhibition of virus-induced cytopathic effect at highest concentration by cell-based assay. It is filed as functional, organism-based. The settings on record: A/Puerto Rico/8/1934(H1N1). The gist of the method:
(§1)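 Virus-induced cytopathic effect is scored visually in infected cell cultures. EC50 is defined as the compound concentration producing 50% inhibition of the CPE. A compound is recorded as not active when there is no inhibition at the highest concentration tested or at a subtoxic concentration.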
On the technique in general: Cytopathic effects are the visible damage that an infection or toxin causes in cultured cells.

Test [2] relates to Enterococcus faecalis. Nature of the test: Bactericidal activity against vancomycin-resistant and teicoplanin-sensitive Enterococcus faecalis ATCC 51299 harboring vanB gene after overnight incubation. It counts as functional.
The subject of test [3] is Staphylococcus epidermidis. Description: Antibacterial activity against Staphylococcus epidermidis after 18 hrs by broth microdilution method. It counts as functional. Background: In broth dilution the organism is exposed to a series of concentrations in liquid medium.
Test [4] concerns Influenza A virus. Nature of the test: Antiviral activity against Influenza A virus (A/Puerto Rico/8/34(H1N1)) assessed as cell viability at subtoxic concentration by cell-based MTS assay. It counts as functional, organism-based. The following applies: A/Puerto Rico/8/1934(H1N1). In general terms: Tetrazolium assays rely on reduction of a dye to a coloured formazan, in cell work by metabolically active cells.

In test [5] the test system is Enterococcus faecalis. Description: Bactericidal activity against vancomycin and teicoplanin-sensitive Enterococcus faecalis ATCC 29212 after overnight incubation. It counts as functional.
Test [6] relates to Enterococcus faecalis. Nature of the test: Antibacterial activity against vancomycin and teicoplanin-resistant Enterococcus faecalis 15376 harboring vanA gene after 18 hrs by broth microdilution method. It counts as functional. The following applies: Enterococcus faecalis, 15376, 18 h.
Test [7] concerns Enterococcus faecalis. Description: Antibacterial activity against vancomycin-resistant and teicoplanin-sensitive Enterococcus faecalis ATCC 51299 harboring vanB gene after 18 hrs by broth microdilution method. It is filed as functional. The settings on record: ATCC 51299, 18 h.
Test [8] has as its system Enterococcus faecalis. Nature of the test: Antibacterial activity against vancomycin and teicoplanin-sensitive Enterococcus faecalis ATCC 29212 after 18 hrs by broth microdilution method. It is filed as functional. The settings on record: ATCC 29212, 18 h.
Test [9] deals with Staphylococcus epidermidis. Nature of the test: Bactericidal activity against biofilm of Staphylococcus epidermidis ATCC 35984 after overnight incubation. It counts as functional. The following applies: RP62A.
The subject of test [10] is Bacillus subtilis. Description: Bactericidal activity against Bacillus subtilis ATCC 6633 after overnight incubation. It is filed as functional.
Test [11] has as its system Staphylococcus aureus. Nature of the test: Antibacterial activity against methicillin-sensitive Staphylococcus aureus ATCC 29213 after 18 hrs by broth microdilution method. It counts as functional. The following applies: ATCC 29213, 18 h.
Test [12] relates to Influenza B virus. Nature of the test: Antiviral activity against Influenza B virus (B/Hong Kong/5/72) assessed as cell viability at subtoxic concentration by cell-based MTS assay. It counts as functional. The following applies: B/Hong Kong/05/1972.
Test [13] deals with H3N2 subtype. Description: Antiviral activity against Influenza A virus (A/Hong Kong/7/87(H3N2)) assessed as cell viability at subtoxic concentration by cell-based MTS assay. It counts as functional, organism-based. The settings on record: A/Hong Kong/7/1987(H3N2).
In test [14] the test system is Staphylococcus aureus. Description: Antibacterial activity against methicillin-sensitive Staphylococcus aureus ATCC 33591 after 18 hrs by broth microdilution method. It is filed as functional. The following applies: ATCC 33591, 18 h.
For test [15], the system named is Bacillus subtilis. Nature of the test: Antibacterial activity against Bacillus subtilis ATCC 6633 after 18 hrs by broth microdilution method. The settings on record: ATCC 6633, 18 h. It is filed as functional.
Test [16] deals with Enterococcus faecalis. Description: Bactericidal activity against vancomycin and teicoplanin-resistant Enterococcus faecalis 15376 harboring vanA gene after overnight incubation. It is filed as functional.
Test [17] concerns Staphylococcus epidermidis. Nature of the test: Bactericidal activity against Staphylococcus epidermidis after overnight incubation. It is filed as functional.
The test system of test [18] is Influenza B virus. Nature of the test: Antiviral activity against Influenza B virus (B/Hong Kong/5/72) assessed as inhibition of virus-induced cytopathic effect at highest concentration by cell-based assay. It counts as functional. The settings on record: B/Hong Kong/05/1972. The gist of the method:
as §1

Test [19] concerns H3N2 subtype. Nature of the test: Antiviral activity against Influenza A virus (A/Hong Kong/7/87(H3N2)) assessed as inhibition of virus-induced cytopathic effect at highest concentration by cell-based assay. The following applies: A/Hong Kong/7/1987(H3N2). It counts as functional, organism-based. An outline of the steps:
as §1

The subject of test [20] is Staphylococcus aureus. Nature of the test: Bactericidal activity against methicillin-sensitive Staphylococcus aureus ATCC 33591 after overnight incubation. It is filed as functional.
Test [21] concerns Staphylococcus epidermidis. Nature of the test: Antibacterial activity against biofilm of Staphylococcus epidermidis ATCC 35984 after 18 hrs by broth microdilution method. It counts as functional. The settings on record: RP62A.
In test [22] the test system is Staphylococcus aureus. Nature of the test: Bactericidal activity against methicillin-sensitive Staphylococcus aureus ATCC 29213 after overnight incubation. It counts as functional.

Consider `COC(=O)[C@@H]1NC(=O)[C@H]2NC(=O)[C@H](NC(=O)[C@@H]3NC(=O)[C@H]4NC(=O)[C@@H](Cc5ccc(c(Cl)c5)Oc5cc3cc(c5O)Oc3ccc(cc3Cl)[C@H]2O)NC(=O)[C@H](N=[N+]=[N-])c2ccc(O)c(c2)Oc2cc(O)cc4c2)c2ccc(O)c(c2)-c2c(O)cc(O)cc21` [METHYL ESTER OF AZIDO TEICOPLANIN AGLYCON], for which the inhibition entry with Influenza A virus [1], with Influenza A virus [4], in the test with Influenza B virus [12], in the test with H3N2 subtype [13], with Influenza B virus [18] and with H3N2 subtype [19] was “inactive” each time. The MBC turned out to be 256 µg/mL (≈ 207 µM) against Enterococcus faecalis [2]; 256 µg/mL (≈ 207 µM) against Enterococcus faecalis [5]; 256 µg/mL (≈ 207 µM) in test [9]; 4 µg/mL (≈ 3.23 µM) in the test with Bacillus subtilis [10]; 256 µg/mL (≈ 207 µM) in the test on Enterococcus faecalis [16]; 256 µg/mL (≈ 207 µM) in [17]. Also, the MBC against Staphylococcus aureus [20] and in the test on Staphylococcus aureus [22] was 256 µg/mL (≈ 207 µM) throughout. Further, the MIC in test [3] was 64 µg/mL (≈ 51.7 µM); in the test on Enterococcus faecalis [6] it was 128 µg/mL (≈ 103 µM); in the test with Enterococcus faecalis [7] it was 128 µg/mL (≈ 103 µM); against Enterococcus faecalis [8], 128 µg/mL (≈ 103 µM); in the test on Staphylococcus aureus [11] it was 64 µg/mL (≈ 51.7 µM); in the test on Staphylococcus aureus [14], 64 µg/mL (≈ 51.7 µM). The MIC in the test on Bacillus subtilis [15] stood at 2 µg/mL (≈ 1.61 µM); in test [21] it was 64 µg/mL (≈ 51.7 µM).

For the molecule `CN[C@H](CC(C)C)C(=O)N[C@H]1C(=O)N[C@@H](CC(N)=O)C(=O)N[C@H]2C(=O)N[C@H]3C(=O)N[C@H](C(=O)N[C@H](C(=O)O)c4cc(O)cc(O)c4-c4cc3ccc4O)[C@H](O)c3ccc(c(Cl)c3)Oc3cc2cc(c3O[C@@H]2O[C@H](CO)[C@@H](O)[C@H](O)[C@H]2O[C@H]2C[C@](C)(N)[C@H](O)[C@H](C)O2)Oc2ccc(cc2Cl)[C@H]1O` [VANCOMYCIN], the MBC against Enterococcus faecalis [2] is 16 µg/mL (≈ 11 µM); against Enterococcus faecalis [5], 16 µg/mL (≈ 11 µM); in [9], 4 µg/mL (≈ 2.76 µM); with Bacillus subtilis [10] it was 4 µg/mL (≈ 2.76 µM); in test [17], 4 µg/mL (≈ 2.76 µM); with Staphylococcus aureus [20] it was 4 µg/mL (≈ 2.76 µM). In the test with Staphylococcus aureus [22], the MBC came out at 4 µg/mL (≈ 2.76 µM). Further, the MIC against Enterococcus faecalis [6] is more than 256 µg/mL; against Enterococcus faecalis [7] it was 16 µg/mL (≈ 11 µM); in the test with Bacillus subtilis [15], 1 µg/mL (≈ 0.69 µM).

Turning to `COC(=O)[C@@H]1NC(=O)[C@H]2NC(=O)[C@H](NC(=O)[C@@H]3NC(=O)[C@H]4NC(=O)[C@@H](Cc5ccc(c(Cl)c5)Oc5cc3cc(c5O)Oc3ccc(cc3Cl)[C@H]2O[C@@H]2O[C@H](CO)[C@@H](O)[C@H](O)[C@H]2NC(C)=O)NC(=O)[C@H](N=[N+]=[N-])c2ccc(O)c(c2)Oc2cc(O)cc4c2)c2ccc(O)c(c2)-c2c(O)cc(O)cc21`, the inhibition result in the test with Influenza A virus [1], with Influenza A virus [4], in the test with Influenza B virus [12], with H3N2 subtype [13], in the test on Influenza B virus [18] and in the test on H3N2 subtype [19] was “inactive” each time. Also, the MBC against Enterococcus faecalis [2] came out at 256 µg/mL (≈ 178 µM); in the test with Enterococcus faecalis [5], 256 µg/mL (≈ 178 µM); in test [9], 8 µg/mL (≈ 5.55 µM); with Bacillus subtilis [10], 8 µg/mL (≈ 5.55 µM); in the test with Enterococcus faecalis [16] it was 256 µg/mL (≈ 178 µM); in test [17], 4 µg/mL (≈ 2.77 µM). The MBC with Staphylococcus aureus [20] and in the test on Staphylococcus aureus [22] was 8 µg/mL (≈ 5.55 µM) throughout. In addition, the MIC is 4 µg/mL (≈ 2.77 µM) in test [3]; 16 µg/mL (≈ 11.1 µM) against Enterococcus faecalis [6]; 16 µg/mL (≈ 11.1 µM) against Enterococcus faecalis [7]; 16 µg/mL (≈ 11.1 µM) with Enterococcus faecalis [8]; 4 µg/mL (≈ 2.77 µM) in the test on Staphylococcus aureus [11]; 4 µg/mL (≈ 2.77 µM) against Staphylococcus aureus [14]. Further, the MIC (with Bacillus subtilis [15]; in test [21]) was 8 µg/mL (≈ 5.55 µM) throughout.
